Screening results deposited in PubChem by Johns Hopkins Ion Channel Center.
Most compounds without a hit are left out; they make up all but 3% or so of the library.
TRPC4 agonist – TRPC4 (mouse) channel activation | HEK293 TRPC4beta/mu-opioid, Fluo4 calcium fluorescence; hits give high values | B-score at 10 µM | 310,000 compounds, 0.49% hits | AID 2237;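 active = B-score above 5 SD of library B-scores, and initial fluorescence ratio not above library mean plus 5 SD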;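 also: positive B-score marks a calcium rise read as TRPC4 activation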
Target sequence (Q9QUQ5 whole entry, looked up): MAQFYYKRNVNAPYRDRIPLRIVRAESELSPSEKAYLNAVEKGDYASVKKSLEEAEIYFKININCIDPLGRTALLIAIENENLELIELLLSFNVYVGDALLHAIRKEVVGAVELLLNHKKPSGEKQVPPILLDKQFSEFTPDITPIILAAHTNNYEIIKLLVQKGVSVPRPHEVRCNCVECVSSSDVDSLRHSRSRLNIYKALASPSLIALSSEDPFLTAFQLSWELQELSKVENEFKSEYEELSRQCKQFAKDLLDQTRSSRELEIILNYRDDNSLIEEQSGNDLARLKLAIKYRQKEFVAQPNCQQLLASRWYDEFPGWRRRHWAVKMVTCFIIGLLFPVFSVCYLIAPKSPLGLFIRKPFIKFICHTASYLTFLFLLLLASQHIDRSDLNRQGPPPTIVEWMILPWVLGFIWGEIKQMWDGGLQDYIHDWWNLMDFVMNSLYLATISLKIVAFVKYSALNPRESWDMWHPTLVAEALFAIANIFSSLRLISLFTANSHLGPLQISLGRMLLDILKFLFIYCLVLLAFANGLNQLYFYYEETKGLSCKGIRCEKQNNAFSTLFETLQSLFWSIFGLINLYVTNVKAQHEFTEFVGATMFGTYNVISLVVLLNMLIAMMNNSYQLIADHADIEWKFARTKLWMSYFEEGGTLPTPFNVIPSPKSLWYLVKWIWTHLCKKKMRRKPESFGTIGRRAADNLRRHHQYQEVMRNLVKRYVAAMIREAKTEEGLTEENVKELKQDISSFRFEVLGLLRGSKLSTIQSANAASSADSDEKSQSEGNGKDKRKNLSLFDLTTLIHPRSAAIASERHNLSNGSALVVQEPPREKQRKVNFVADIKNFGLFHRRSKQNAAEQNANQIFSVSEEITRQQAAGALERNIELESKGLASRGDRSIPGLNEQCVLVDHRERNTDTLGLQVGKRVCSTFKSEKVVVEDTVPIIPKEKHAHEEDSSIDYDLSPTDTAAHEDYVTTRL
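Material: HEK293 stable line with TRPC4beta plus mu-opioid receptor; technique: Fluo4 calcium-sensitive dye fluorescence, kinetic, 1 Hz baseline; timing: Fluo4 dye loading 45 min at room temperature, 110 s recording; controls: assay buffer as low control, maximal DAMGO as high control; read-out: integrated baseline-normalised fluorescence ratio, converted to per-well B score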
TRPC4 block – TRPC4 (mouse) channel inhibition | HEK293 TRPC4beta/mu-opioid, DAMGO-evoked Fluo4 calcium flux; hits give low values | Q9QUQ5 | B-score at 10 µM | 300,000 compounds, 0.39% hits | AID 2247;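 active = B-score over 3 SD under the library average, no early fluorescence shift, positive overall ratio signal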
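Assay system: Stable TRPC4beta/mu-opioid receptor HEK293 cells | Reagent: DAMGO in two steps, submaximal then maximal | Compound dosing: Single concentration per test compound | Signal: Fluo4 Ca2+ flux fluorescence | Evaluation: Per-well B score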
TRPC4 potent – TRPC4 (mouse) allosteric potentiation | HEK293 TRPC4beta/mu-opioid, DAMGO EC20, Fluo-4 Ca2+ flux; hits give high values | Q9QUQ5 | B-score at 10 µM | 310,000 compounds, 0.42% hits | AID 2227;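 active = B-score of calcium response area above 5 SD of library B-scores, with initial fluorescence ratio within 5 SD of library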;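 also: B-score of integrated fluorescence ratio over time as area under calcium response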
TRPC6 activator – mouse TRPC6 channel activation. Q61143. HEK293-TRPC6 membrane potential dye fluorescence; hits give high values. B-score at 10 µM. 310,000 compounds, 0.13% hits. AID 2550;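 active = B-score of the integrated fluorescence ratio above library mean plus 3 SD, and starting fluorescence ratio within library mean plus 5 SD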;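 also: higher score means more depolarization so channel activation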
TRPC6 inhibitor – blocks the mouse TRPC6 cation channel; Q61143; HEK293-TRPC6, membrane potential dye, ACh-evoked depolarization; hits give low values; B-score at 10 µM; 310,000 compounds, 1.1% hits; AID 2553;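 active = B-score under library mean minus 3 SD, initial fluorescence not abnormally high, positive integrated signal ratio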;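 also: B-score derived from integrated fluorescence ratio over the kinetic read; more negative B-score means stronger inhibition of depolarization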
Kir21 block – inhibitors of mouse Kir2.1 inward-rectifier potassium channel. 310,000 compounds, 0.85% hits. B-score at 10 µM. AID 1672. P35561. HEK293-Kir2.1, FluxOR thallium flux fluorescence; hits give low values;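 active = fluorescence ratio B-score at or below minus 3 SD of library scores, with starting-brightness B-score within 2 SD, cut at about -4.2 in these data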;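 also: channel flux triggered by added potassium and thallium sulfate stimulus; B-score of peak minus minimum fluorescence over baseline after thallium stimulus; more negative B-score means stronger Kir2.1 block with less thallium influx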
TRPC4 spec 2 – second check of whether TRPC6 inhibitors also affect mouse TRPC4. 920 compounds, 42% hits. HEK293 TRPC4/MOR, membrane potential dye fluorescence; channel activated by saturating DAMGO dose. inhibition, % at 10 µM. shares compounds with TRPC6 inhibitor;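 active = compounds whose fluorescence signal differed from control wells by over 3 SD, either direction, in both duplicate plates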
TRPC4 spec – mouse TRPC4 off-target activity of TRPC6 inhibitors. shares compounds with TRPC6 inhibitor. HEK293 TRPC4/mu-opioid, membrane potential fluorescence. activity change, negative = inhibition, % at 10 µM. 920 compounds, 61% hits;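 active = rise or fall in signal beyond 3 SD of buffer-only wells in both replicate plates, either sign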;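 also: integrated kinetic ratio of fluorescence range over baseline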
HEK293 MPD ctr 2-1 – second counter-screen for TRPC6 inhibitors: parental HEK293 cells; 920 compounds, 31% hits; shares compounds with TRPC6 inhibitor; parental HEK293 membrane potential dye fluorescence; maximal acetylcholine challenge after compound addition; signal change vs control, % at 10 µM;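 active = membrane potential signal moving either way by over 3 SD of the maximum-effect control, in both duplicate plates, meaning non-specific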
HEK293 MPD ctr-1 – checks TRPC6 inhibitor effects in parental HEK293 cells | shares compounds with TRPC6 inhibitor | 920 compounds, 60% hits | parental HEK293 membrane potential dye fluorescence | membrane potential signal change, % at 10 µM;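 active = membrane potential signal shifting up or down by more than 3 SD of buffer-only wells, on both duplicate plates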
HEK293 MPD ctr-2 – checks TRPC6 modulator effects in parental HEK293 cells. shares compounds with TRPC6 inhibitor. membrane potential dye fluorescence. membrane potential signal change, % at 10 µM. 2,400 compounds, 51% hits;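 active = membrane potential signal moves up or down beyond 5 SD from buffer-only wells, on both duplicate plates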
HEK293 MPD ctr 2-2 – second check of TRPC6 modulator effects in parental HEK293 cells | membrane potential dye fluorescence; after compound, maximal acetylcholine stimulation | shares compounds with TRPC6 inhibitor | inhibition, % at 10 µM | 2,400 compounds, 14% hits | AID 488926;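 active = membrane potential signal drops by more than 5 SD from the mean control signal, in both duplicate plates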;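 also: plate controls were acetylcholine ECmax control wells for no effect and buffer only wells for full effect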
TRPC4/MOR mod – tests whether TRPC6 modulators also affect mouse TRPC4; shares compounds with TRPC6 inhibitor; percent change from control (negative = decrease, positive = increase), % at 10 µM; HEK293 TRPC4/mu-opioid, membrane potential fluorescence; 2,400 compounds, 69% hits;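 active = membrane potential signal moved up or down beyond 5 SD of buffer control wells, in both duplicate plates, actives on both sides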;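 also: plate controls were assay buffer wells for no effect and DAMGO maximal-effect wells for full effect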
TRPC4/MOR inh 2 – mouse TRPC4 off-target activity of TRPC6 modulators, second screen. 2,400 compounds, 55% hits. inhibition, % at 10 µM. AID 488928. shares compounds with TRPC6 inhibitor. HEK293 TRPC4/mu-opioid, membrane potential dye fluorescence; stimulated with maximal-effect DAMGO;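 active = drop in membrane potential signal beyond 5 SD of the control wells in both duplicate plates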;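 also: TRPC4 counter screen for TRPC6 hits run under conditions tuned for TRPC6 not TRPC4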
TRPC6 block conf – mouse TRPC6 inhibitor confirmation. shares compounds with TRPC6 inhibitor. inhibition, % at 10 µM. 3,300 compounds, 43% hits. HEK293-TRPC6, membrane potential dye, ACh-evoked depolarization. AID 488960;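 active = fluorescence ratio falls more than 5 SD below the full-stimulation control mean, in both duplicate runs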;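 also: integrated fluorescence ratio of peak minus minimum over baseline after agonist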
TRPC6 act confirm – mouse TRPC6 activator confirmation | shares compounds with TRPC6 inhibitor | HEK293-TRPC6 membrane potential dye fluorescence, FDSS | 2,800 compounds, 11% hits | activation, % at 10 µM;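 active = ratio signal rise beyond 5 SD above unstimulated control wells' mean, seen in both duplicate runs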;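 also: plate controls were buffer EC0 wells for no effect and acetylcholine ECmax response for full effect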
* marks the source's active call; other numbers are inactive results.

Results for CCn1ccnc1CN1CCCC(C(=O)c2cc(F)ccc2OC)C1 (stereo unspecified) ?
TRPC4 agonist: inactive; TRPC4 block: inactive; TRPC4 potent: inactive; TRPC6 activator: inactive; TRPC6 inhibitor: inactive; Kir21 block: -1.9

Results for N=C1c2ccccc2CN1c1ncccn1 ?
TRPC4 agonist: inactive; TRPC4 block: inactive; TRPC4 potent: inactive; TRPC6 activator: inactive; TRPC6 inhibitor: -7.3*; Kir21 block: -0.44; HEK293 MPD ctr-2: inactive; HEK293 MPD ctr 2-2: inactive; TRPC4/MOR mod: -11%*; TRPC4/MOR inh 2: inactive; TRPC6 block conf: inactive; TRPC6 act confirm: inactive

What do the screens show for `C=CCn1c(O)c(C(CC)=Nc2cccc(C(F)(F)F)c2)c(=O)[nH]c1=O`?
TRPC4 agonist: inactive; TRPC4 block: inactive; TRPC4 potent: inactive; TRPC6 activator: inactive; TRPC6 inhibitor: inactive; Kir21 block: -0.03

Results for COc1ccccc1CCNC1CCC(C(C)(C)C)CC1 (stereo unspecified) ?
TRPC4 agonist: inactive; TRPC4 block: inactive; TRPC4 potent: inactive; TRPC6 activator: 18*; TRPC6 inhibitor: -14*; Kir21 block: -3; HEK293 MPD ctr-2: 673%*; HEK293 MPD ctr 2-2: 105%*; TRPC4/MOR mod: 156%*; TRPC4/MOR inh 2: 82%*; TRPC6 block conf: 98%*; TRPC6 act confirm: 178%*

What do the screens show for `O=C(c1ccc(Cl)cc1)C1CCCN(C2CCSCC2)C1` (stereo unspecified)?
TRPC4 agonist: inactive; TRPC4 block: -5*; TRPC4 potent: inactive; TRPC6 activator: inactive; TRPC6 inhibitor: -7*; Kir21 block: -0.07; HEK293 MPD ctr-2: 130%*; HEK293 MPD ctr 2-2: inactive; TRPC4/MOR mod: 28%*; TRPC4/MOR inh 2: 50%*; TRPC6 block conf: 44%*

Results for COc1cc2c(cc1O)CC1c3c(cc(O)c(OC)c3-2)CCN1C (stereo unspecified) ?
TRPC4 agonist: inactive; TRPC4 block: inactive; TRPC4 potent: inactive; TRPC6 activator: inactive; TRPC6 inhibitor: inactive; Kir21 block: -0.82

What do the screens show for `CCN(CCO)c1ccc(N=Cc2c(O)n(C)c(=S)[nH]c2=O)cc1`?
TRPC4 agonist: inactive; TRPC4 block: inactive; TRPC4 potent: inactive; TRPC6 activator: 23*; TRPC6 inhibitor: -7.5*; Kir21 block: -4.1; HEK293 MPD ctr-2: 162%*; HEK293 MPD ctr 2-2: inactive; TRPC4/MOR mod: 26%*; TRPC4/MOR inh 2: inactive; TRPC6 block conf: 36%*; TRPC6 act confirm: 54%*

How did Cn1c(O)c(C=NCCN2CCOCC2)c(=O)[nH]c1=S do in these assays?
TRPC4 agonist: inactive; TRPC4 block: inactive; TRPC4 potent: inactive; TRPC6 activator: inactive; TRPC6 inhibitor: inactive; Kir21 block: 1.2

What do the screens show for `CCCN1CCc2cccc3c2[C@H]1Cc1ccc(O)c(O)c1-3`?
TRPC4 agonist: inactive; TRPC4 block: inactive; TRPC4 potent: inactive; TRPC6 activator: inactive; TRPC6 inhibitor: -5.6*; Kir21 block: -4.2; HEK293 MPD ctr-2: inactive; HEK293 MPD ctr 2-2: inactive; TRPC4/MOR mod: inactive; TRPC4/MOR inh 2: 37%*; TRPC6 block conf: inactive; TRPC6 act confirm: inactive

How did CN1CCN(c2cccc3c2C(=O)c2ccccc2C3=O)CC1 do in these assays?
TRPC4 agonist: inactive; TRPC4 block: inactive; TRPC4 potent: 17*; TRPC6 activator: inactive; TRPC6 inhibitor: -18*; Kir21 block: -1.5; HEK293 MPD ctr-2: -288%*; HEK293 MPD ctr 2-2: 82%*; TRPC4/MOR mod: -53%*; TRPC4/MOR inh 2: 72%*; TRPC6 block conf: 80%*; TRPC6 act confirm: inactive

Results for O=[N+]([O-])c1cc(F)c(N2CCCC2)cc1N1CCNCC1 ?
TRPC4 agonist: inactive; TRPC4 block: inactive; TRPC4 potent: inactive; TRPC6 activator: inactive; TRPC6 inhibitor: -6.9*; Kir21 block: -0.03; TRPC4 spec 2: 48%*; TRPC4 spec: -29%*; HEK293 MPD ctr 2-1: inactive; HEK293 MPD ctr-1: -399%*; TRPC6 block conf: inactive; TRPC6 act confirm: inactive

Results for CC(=O)NNC(=O)CN1C(=O)CN=C(c2ccccc2)c2cc(Br)ccc21 ?
TRPC4 agonist: inactive; TRPC4 block: inactive; TRPC4 potent: inactive; TRPC6 activator: inactive; TRPC6 inhibitor: inactive; Kir21 block: -0.34

Results for CCCCC/C(=N/O)c1c(C)[nH]c2ccccc12 ?
TRPC4 agonist: inactive; TRPC4 block: inactive; TRPC4 potent: inactive; TRPC6 activator: inactive; TRPC6 inhibitor: inactive; Kir21 block: -1.7
